Measurements gathered from unrelated publications.
Protocols differ between the studies behind these lines.
Organism: Staphylococcus aureus
Read-out: microbial killing

O=[N+]([O-])c1ccc(-c2nc3cccc(O)c3[nH]2)o1 — MBC (ATCC33591): 2 µg/mL
O=C(O)CN1C(=O)/C(=C/c2ccc(-c3ccc(N(c4ccccc4)c4ccccc4)cc3)c3ccccc23)NC1=S — MBC (broth dilution; ATCC43300): > 1000 µg/mL
COc1cc(NC(C)CCCNC(=S)NCCCC(C)Nc2cc(OC)cc3cccnc23)c2ncccc2c1.Cl.Cl (centres unmarked) — MBC (ATCC43300 MRSA; drug-resistant strain): 10 to 20 µg/mL
CCCCCCCCCCCC(=O)Oc1c(C)c(O)c(C(=O)/C=C/c2ccccc2)c(OC)c1C — MBC (broth dilution; ATCC25923): > 5000 µg/mL
O=C(O)CN1C(=O)/C(=C/c2ccc(-c3ccc(N(c4ccccc4)c4ccccc4)cc3)c3ccccc23)SC1=S — MBC (broth dilution; ATCC43300): > 1000 µg/mL
O=c1[nH]cc(F)c(=O)[nH]1 — MBC (broth dilution; 48 h): 1 µg/mL
COc1c(C)c(OS(=O)(=O)c2ccc3ccccc3c2)c(C)c(O)c1C(=O)/C=C/c1ccccc1 — MBC (broth dilution; ATCC25923): > 5000 µg/mL
O=C(O)CN1C(=O)/C(=C/c2ccc(-c3ccc(N(c4ccccc4)c4ccccc4)cc3)cc2)NC1=S — MBC (broth dilution; ATCC6538): 3.9 µg/mL
CCCC(=O)Oc1c(C)c(O)c(C(=O)/C=C/c2ccccc2)c(OC)c1C — MBC (broth dilution; ATCC25923): > 5000 µg/mL
CCCCCCCCCCCCCC#CC(=O)O — MBC: 7.8 µg/mL
O=C1NC(=S)N/C1=C\c1c2ccccc2c(-c2ccc(N(c3ccccc3)c3ccccc3)cc2)c2ccccc12 — MBC (broth dilution; ATCC43300): > 1000 µg/mL
CC(=O)NC[C@H]1CN(c2ccc(N3CCOCC3)c(F)c2)C(=O)O1 — MBC (broth dilution; NRS107): 16 µM
COc1c(C)c(OS(=O)(=O)c2ccc3ccccc3c2)c(C)c(OS(=O)(=O)c2ccc3ccccc3c2)c1C(=O)/C=C/c1ccccc1 — MBC (broth dilution; ATCC25923): > 5000 µg/mL
O=C(O)CN1C(=O)/C(=C/c2c3ccccc3c(-c3ccc(N(c4ccccc4)c4ccccc4)cc3)c3ccccc23)SC1=S — MBC (broth dilution; ATCC6538): > 1000 µg/mL
Cc1cc(/C=C2\Sc3ccccc3N2CCCN2CCC(C)CC2)c2ccccc2[n+]1C.[I-] — MBC (ATCC29213): 8 µg/mL
CCCCCCCCCC(=O)Oc1c(C)c(O)c(C(=O)/C=C/c2ccccc2)c(OC)c1C — MBC (broth dilution; ATCC25923): > 5000 µg/mL
Cc1c(NC(=O)CC2=NC(=O)CS2)c(=O)n(-c2ccccc2)n1C — MBC (broth dilution): 1 µg/mL
